Calls of active or inactive are those of the source. The rule behind the calls is not given here.
Legend:
[1] = system: HCT-116; assay: Antiproliferative activity against human HCT116 cells by MTT assay; assay type: functional, cell-based
[2] = molecular target: Histone deacetylase 1 (Homo sapiens, UniProt Q13547); assay: Inhibition of human recombinant HDAC1
[3] = system: T-24; assay: Induction of p21 WAF1/Cip1 transcription in human T24 cells assessed by luciferase reporter gene activity; assay type: functional, cell-based
[4] = system: SW48; assay: Antitumor activity against human SW48 cells xenografted in mouse at 50 mg/kg, ip; assay type: functional; conditions: route intraperitoneal, read-out: TGI
In short: (§1)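 Human tumour cells grown as xenografts in mice; compounds given daily by intraperitoneal injection. Antitumour activity is expressed as % tumour growth inhibition relative to vehicle-treated controls. Body weight was followed as the measure of gross toxicity.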

[5] = system: HCT-116; assay: Cell cycle arrest in human HCT116 cells at G2/M phase; assay type: functional, cell-based
In short: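 HCT116 cells treated with compounds in 1% DMSO for 16 h, then harvested by trypsinization and fixed. DNA was stained with propidium iodide and analysed by flow cytometry. The (G2+M)/S ratio is the percentage of gated cells in G2/M divided by the percentage in S phase.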

[6] = system: HMEC; assay: Cytotoxicity against human HMEC cells; assay type: functional, cell-based
In short: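 Cytotoxicity toward normal cells was measured as inhibition of proliferation of human normal mammary epithelial cells (HMEC), reported as IC50.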

[7] = system: HCT-116; assay: Antitumor activity against human HCT116 cells xenografted in mouse at 50 mg/kg, ip; assay type: functional; conditions: HCT-116, ip, route intraperitoneal, read-out: TGI; in short: as §1
[8] = Half life in iv dosed rat; assay type: ADME, organism-based; conditions: in vivo
[9] = molecular target: Histone deacetylase (Homo sapiens) (UniProt Q13547+O15379+Q9UBN7+Q92769+Q9UQL6+Q8WUI4+Q9BY41+Q96DB2+P56524+Q9UKV0+Q969S8); assay: Inhibition of HDAC assessed as ability to induce histone acetylation in human T24 cells; assay type: functional, cell-based; conditions: T-24
In short: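 T24 human bladder carcinoma cells treated at […] for 16 h. Histones acid-extracted, separated by SDS–PAGE and immunoblotted with antibodies specific for acetylated histone H4; total H4 also probed. Dose-dependence judged from blot.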

[10] = Bioavailability in rat; assay type: ADME, organism-based; conditions: in vivo

Sequence of Histone deacetylase 1 (Q13547 whole entry): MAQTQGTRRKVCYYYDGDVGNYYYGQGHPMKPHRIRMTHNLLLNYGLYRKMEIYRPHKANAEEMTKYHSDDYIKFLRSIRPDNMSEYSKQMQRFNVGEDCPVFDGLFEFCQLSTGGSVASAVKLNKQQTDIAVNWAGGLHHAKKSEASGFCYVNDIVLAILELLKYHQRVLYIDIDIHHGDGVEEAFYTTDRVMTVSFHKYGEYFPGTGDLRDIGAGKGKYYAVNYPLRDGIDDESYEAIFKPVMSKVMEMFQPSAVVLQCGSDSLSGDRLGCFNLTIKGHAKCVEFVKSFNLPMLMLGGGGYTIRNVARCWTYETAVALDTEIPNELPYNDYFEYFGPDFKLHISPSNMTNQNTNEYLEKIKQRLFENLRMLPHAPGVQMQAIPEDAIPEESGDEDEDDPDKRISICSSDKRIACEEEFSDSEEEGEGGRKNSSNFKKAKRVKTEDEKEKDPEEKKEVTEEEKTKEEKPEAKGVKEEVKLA

Row | SMILES | IC50 [1] | IC50 [2] | other results
1 | Nc1ccccc1NC(=O)/C=C/c1ccc(NCCCc2ccccc2)nc1 | 2 µM | 3 µM | 
2 | COc1ccc(NCc2ccc(C(=O)Nc3ccccc3N)cc2)cc1 | 2 µM | 0.6 µM | 
3 | COc1ccc(CNc2ccc(/C=C/C(=O)Nc3ccccc3N)cc2)cc1 |  | 4 µM | 
4 | COc1ccc(CNc2ccc(C(=O)Nc3ccccc3N)cc2)cc1 | 1 µM | 2 µM | 
5 | COc1cc(N(C)Cc2ccc(/C=C/C(=O)Nc3ccccc3N)cc2)cc(OC)c1OC | 5 µM | 3 µM | 
6 | COc1ccc(CNc2ccc(C(=O)Nc3ccccc3N)cc2)cc1OC |  | 4 µM | 
7 | COc1ccc(CNc2ccc(C(=O)Nc3ccccc3N)cn2)cc1 |  | 4 µM | 
8 | Nc1ccccc1NC(=O)/C=C/c1ccc(NCc2ccncc2)nc1 | 7 µM | 4 µM | 
9 | Nc1ccccc1NC(=O)/C=C/c1ccc(NCc2ccc(OC(F)(F)F)cc2)cc1 | 50 µM | 5 µM | 
10 | Nc1ccccc1NC(=O)/C=C/c1ccc(NCc2ccc([N+](=O)[O-])cc2)cc1 | 15 µM | 4 µM | 
11 | COc1ccc(NCc2ccc(C(=O)Nc3ccccc3N)cc2)cc1OC |  |  | Activity [3]: Active; inhibition in vivo at 50 mg/kg [4]: 66%; Activity [5]: Active; IC50 [6]: 15 µM; inhibition in vivo at 50 mg/kg [7]: 66%; half-life [8]: 0.7 h; Activity [9]: Dose-dependent effect
12 | Nc1ccccc1NC(=O)/C=C/c1ccc(NCc2ccc(OC(F)(F)F)cc2)nc1 | 4 µM | 2 µM | 
13 | Nc1ccccc1NC(=O)/C=C/c1ccc(NCc2ccccc2)nc1 |  | 3 µM | 
14 | Nc1ccccc1NC(=O)/C=C/c1ccc(NCCNc2ccccc2)nc1 | 5 µM | 2 µM | 
15 | COc1cc(CNc2ccc(/C=C/C(=O)Nc3ccccc3N)cn2)cc(OC)c1OC |  | 4 µM | 
16 | CN(C)c1ccc(CNc2ccc(/C=C/C(=O)Nc3ccccc3N)cn2)cc1 | 3 µM | 4 µM | 
17 | COc1cc(CNc2ccc(C(=O)Nc3ccccc3N)cn2)cc(OC)c1OC | 3 µM | 5 µM | 
18 | COc1cc(NCc2ccc(/C=C/C(=O)Nc3ccccc3N)cn2)cc(OC)c1OC |  | 3 µM | 
19 | Nc1ccccc1NC(=O)/C=C/c1ccc(NCc2ccncc2)cc1 | 2 µM | 10 µM | 
20 | COc1ccccc1NCc1ccc(/C=C/C(=O)Nc2ccccc2N)cc1 |  | 22 µM | 
21 | Nc1ccccc1NC(=O)/C=C/c1ccc(CNc2ccccc2)cc1 | 11 µM | 17 µM | 
22 | COc1ccc(NCc2ccc(/C=C/C(=O)Nc3ccccc3N)cc2)cc1OC | 5 µM | 2 µM | 
23 | COc1ccc(CNc2ccc(/C=C/C(=O)Nc3ccccc3N)cn2)cc1 |  | 2 µM | 
24 | COc1ccc(CCNc2ccc(C(=O)Nc3ccccc3N)cn2)cc1 |  | 3 µM | 
25 | COc1cccc(NCc2ccc(/C=C/C(=O)Nc3ccccc3N)cc2)c1 | 10 µM | 17 µM | 
26 | Nc1ccccc1NC(=O)/C=C/c1ccc(NCc2ccc(F)cc2)nc1 | 2 µM | 5 µM | 
27 | COc1cc(NCc2ccc(C(=O)Nc3ccccc3N)cc2)cc(OC)c1OC | 2 µM | 3 µM | 
28 | COc1cc(NCc2ccc(/C=C/C(=O)Nc3ccccc3N)cc2)cc(OC)c1OC |  | 2 µM | Activity [3]: Active; Activity [5]: Active; IC50 [6]: 39 µM; bioavailability [10]: 65%; half-life [8]: 1.8 h; Activity [9]: Dose-dependent effect
29 | COc1ccc(NCc2ccc(/C=C/C(=O)Nc3ccccc3N)cc2)cc1 |  | 4 µM | 
30 | COc1cc(CNc2ccc(C(=O)Nc3ccccc3N)cc2)cc(OC)c1OC | 2 µM | 3 µM | 

Source: ChEMBL document CHEMBL1146002, “Substituted N-(2-aminophenyl)-benzamides, (E)-N-(2-aminophenyl)-acrylamides and their analogues: novel classes of histone deacetylase inhibitors” (Bioorg Med Chem Lett, 2006)
